Data: paper PMC5695149 (Theranostics, 2017)
Starred links: 1 amine or outer side, 2 acyl side, 3 side chain; linkers in the order of their positions; H or OH if unused. Positions of bridges follow the written chain, without caps; N, C: chain ends. Non-standard residues stand in square brackets, D forms with d. Residues, ends and D or L forms follow the SMILES beside them. hNle(4R-Ph,7-yl) = O=C([C@H](C[C@@H](CCC[*:3])c1ccccc1)N[*:1])[*:2]; X1 = C[C@H](CCC[*:3])C[C@H](N[*:1])C(=O)[*:2]

Legend:
caspase-3 = experiment: Caspase-3 activity assay, PA-1; assay type: cell-based, human
Method in brief: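 Apoptosis in PA-1 cells was read as caspase-3 activity after exposing the cells to a caspase-3-specific substrate.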

p53 [1] = experiment: p53 accumulation kinetics in HCT-116 Venus knock-in cell line; assay type: cell-based; settings: HCT-116 p53-VKI; PhR 40 µM; nutlin-3a 0.5 or 5 µM (Fig. S9 legend)
PA-1 xenograft = experiment: Antitumor efficacy in PA-1 human xenograft model; assay type: in vivo, mice; settings: for mice that died during the treatment period: 21 days of treatment
Method in brief: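 Female athymic nude mice (BALB/c nu, 6 weeks) received 1 × 10^7 PA-1 cells in DMEM subcutaneously in the lower flank. After 10-15 days, mice with 100-150 mm3 tumors were randomized into 3 groups of 5-6. Test compound at 10 mg/kg, or PBS as negative control, was injected intratumorally every 2 days from day 0 for 21 days. Mice were followed a further 24 days; survival plotted as Kaplan-Meier curves.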

MDMX = biological target: T1, MDMX (Homo sapiens, UniProt O15151); experiment: Fluorescence polarization assay, FITC-labeled peptide with GST-labeled MDMX; assay type: binding; settings: compared within the library
T1 sequence (O15151 1-490): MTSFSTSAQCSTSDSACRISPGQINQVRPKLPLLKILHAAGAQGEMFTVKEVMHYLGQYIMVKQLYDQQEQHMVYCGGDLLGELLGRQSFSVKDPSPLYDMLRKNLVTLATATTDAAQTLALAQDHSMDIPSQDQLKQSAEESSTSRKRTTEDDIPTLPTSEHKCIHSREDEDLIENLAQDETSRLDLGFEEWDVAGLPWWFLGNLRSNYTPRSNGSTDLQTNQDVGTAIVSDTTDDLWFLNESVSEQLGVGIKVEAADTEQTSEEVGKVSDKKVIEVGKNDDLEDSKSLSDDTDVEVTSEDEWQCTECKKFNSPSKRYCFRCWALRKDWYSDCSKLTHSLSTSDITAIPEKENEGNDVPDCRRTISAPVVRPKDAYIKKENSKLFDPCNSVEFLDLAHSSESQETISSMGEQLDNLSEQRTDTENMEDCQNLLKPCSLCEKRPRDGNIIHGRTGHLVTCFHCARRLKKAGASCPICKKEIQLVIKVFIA
Method in brief: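 Fluorescence polarization: FITC-labelled peptide (10 or 20 nM) incubated with MDMX protein in 140 mM NaCl, 50 mM Tris pH 8.0 for 1 h at room temperature. Peptide concentration set from FITC absorbance at 494 nm. Kd obtained by nonlinear regression of dose-response curves.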

Skov-3 cells = experiment: Cell viability; assay type: cell-based; settings: Skov-3 (mutant p53), up to 50 μM, 48 h
Method in brief: (§1)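 MTT assay: cells at 5 × 10^3/well were exposed to test compound (3.12, 6.25, 12.5, 25, 50 µM) in serum-free medium for 4 h. Serum was then restored for a further 44 h. MTT (5 mg/mL in PBS) was added for 4 h at 37 °C, 5% CO2. Formazan was dissolved in DMSO and absorbance read at 490 nm. At least three independent measurements, SEM shown.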

MDA-231 cells = experiment: Cell viability; assay type: cell-based; settings: MDA-231 (mutant p53), up to 50 μM, 48 h
Method in brief: as §1

HEK-293 cells = experiment: Cell viability; assay type: cell-based; settings: HEK-293 normal cells, 3.12-50 µM, 48 h
Method in brief: (§2)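 MTT viability assay. Cells were seeded at 5 × 10³/well and given the test compound at 3.12, 6.25, 12.5, 25 or 50 µM in serum-free medium for 4 h. Serum was then replaced and cells incubated a further 44 h. MTT (5 mg/mL in PBS) was added for 4 h at 37 °C, 5% CO2, and formazan was dissolved in DMSO. A490 was read. SEM from at least three independent measurements.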

QSG-7701 cells [2] = experiment: Cell viability; assay type: cell-based; settings: QSG-7701 normal cells, 3.12-50 µM, 48 h
Method in brief: as §2

p53 [3] = experiment: Western blot of p53 expression, PA-1; assay type: cell-based, human; settings: PA-1, 40 µM peptide, 48 h
Method in brief: (§3)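 Cells in 6-well plates were treated 48 h, then lysed in Tris-SDS buffer (pH 6.8). 20 μg protein was run on 10% SDS-PAGE and transferred to nitrocellulose. Blots were probed overnight at 4 °C with rabbit monoclonal anti-p53 (1:500), with pan-actin (1:1000) as reference. Goat secondary antibodies were applied 1 h at room temperature, with chemiluminescent detection.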

p53 [4] = experiment: Western blot of p53 expression, MCF-7; assay type: cell-based; settings: MCF-7, 40 µM peptide, 48 h
Method in brief: as §3

PA-1 cells [5] = experiment: Cellular uptake of FITC-labelled peptides, confocal microscopy and FACS, PA-1; assay type: cell-based, human; settings: 37°C, 2 h
MCF-7 cells = experiment: Cellular uptake of FITC-labelled peptides, confocal microscopy, MCF-7; assay type: cell-based; settings: MCF-7, FITC-labeled peptide, 37°C, 2 h
Method in brief: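 Cells in DMEM + 10% FBS (50000/well) were grown 1 day to ~80% adherence. FITC-labelled peptide (1 mM DMSO stock) was added to 5 µM final at 37 °C. Cells were washed 3× in PBS, fixed in 4% formaldehyde for 10 min, stained with DAPI 1 μg/mL for 5 min, and imaged by confocal microscopy. PA-1 uptake was also quantified by flow cytometry.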

p53-MDM2 binding = p53-MDM2 binding (Homo sapiens, UniProt Q00987); experiment: Immunoprecipitation of p53-MDM2 from PA-1 cell lysates, western blotting; assay type: cell-based; settings: PA-1, 40 μM, 4 h, versus DMSO control, 10% FBS
Method in brief: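 Exponentially growing PA-1 cells received the test compound or an equal volume of DMSO. Cells were lysed in 50 mM Tris pH 8.0, 150 mM NaCl, 1 mM EDTA, 0.5% NP-40. Extract (500 µg) was precleared 2 h on protein G Sepharose, then incubated with rabbit monoclonal anti-p53 or mouse monoclonal anti-MDM2. Complexes were captured on protein G beads overnight at 4 °C and washed five times in cold lysis buffer. Western blots were probed for p53, MDM2 and pan-actin.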

sox2 and foxA2 genes = experiment: RT-qPCR of stemness and differentiation genes, PA-1; assay type: cell-based, human; settings: PA-1, 40 µM, 48 h
Method in brief: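 Exponentially growing PA-1 cells were seeded in 6-well plates and treated 48 h with 40 µM peptide; nutlin-3a at 1 µM was the comparator. mRNA was quantified by real-time qPCR and expressed as fold increase. Triplicates from three independent experiments, SEM shown.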

PA-1 cells [6] = experiment: Annexin-V/PI apoptosis assay, PA-1; assay type: cell-based, human; settings: PA-1, 40 μM peptides or 5 μM nutlin-3a, 48 h
Method in brief: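 Exposed PA-1 cells were stained with Annexin-V/PI. Apoptotic cells were counted as the sum of quadrants Q1+Q2+Q3 and reported as a ratio of total cells.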

PA-1 cells [7] = experiment: Cell cycle analysis by PI staining and flow cytometry, PA-1; assay type: cell-based, human; settings: PA-1, 40 μM peptides or 5 μM nutlin-3a, 48 h
QSG-7701 cells [8] = experiment: Cell cycle analysis by PI staining and flow cytometry, QSG-7701; assay type: cell-based; settings: QSG-7701, 48 h, PI staining
[9] = Mice voluntary cage-wheel exercise assay; assay type: in vivo; settings: BALB/c mice, 10 mg/kg subcutaneous, 20 days
Method in brief: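 BALB/c mice were randomly split into two groups given a single subcutaneous injection of PBS or test compound (10 mg/kg). Voluntary cage-wheel running cycles were recorded over 20 days after injection.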

Histological analysis = assay type: in vivo; settings: 21 days after injection, compared with PBS-treated mice
Method in brief: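 Tumor, heart, liver, spleen, lung, kidney and brain were harvested 21 days after injection. Tissue sections were stained with hematoxylin and eosin and examined for histological changes.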

p53 and p21 = experiment: Immunohistochemistry of tumor tissues; assay type: in vivo, mice; settings: PA-1 xenograft tumor tissue, 10 mg/kg
[10] = PA-1 xenograft, 10 mg/kg every other day

Chain of p53-MDM2 binding (Q00987 whole entry): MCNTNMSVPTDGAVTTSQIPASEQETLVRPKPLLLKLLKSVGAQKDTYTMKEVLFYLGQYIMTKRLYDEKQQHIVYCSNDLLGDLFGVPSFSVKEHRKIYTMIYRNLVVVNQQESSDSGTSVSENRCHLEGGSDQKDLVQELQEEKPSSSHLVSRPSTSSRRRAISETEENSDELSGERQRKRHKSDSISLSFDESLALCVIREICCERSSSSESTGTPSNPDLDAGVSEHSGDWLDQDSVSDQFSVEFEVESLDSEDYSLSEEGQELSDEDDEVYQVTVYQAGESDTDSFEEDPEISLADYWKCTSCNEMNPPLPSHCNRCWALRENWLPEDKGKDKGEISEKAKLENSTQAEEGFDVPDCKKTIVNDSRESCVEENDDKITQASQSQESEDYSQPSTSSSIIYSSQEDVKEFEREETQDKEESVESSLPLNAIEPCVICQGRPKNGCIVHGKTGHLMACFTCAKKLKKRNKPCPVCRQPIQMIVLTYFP

SMILES	time to highest levels of p53 and p21 (p53 [1]) [h]	mice that died during the treatment period (PA-1 xenograft; [10])	binding ability toward MDMX (MDMX)	effect on cell viability (Skov-3 cells)	effect on cell viability (MDA-231 cells)	effect on cell growth and proliferation (HEK-293 cells)	effect on cell growth and proliferation (QSG-7701 cells [2])	p53 expression (western blot) (p53 [3])	p53 expression (western blot) (p53 [4])	further results
COc1ccc(C2=N[C@@H](c3ccc(Cl)cc3)[C@@H](c3ccc(Cl)cc3)N2C(=O)N2CCNC(=O)C2)c(OC(C)C)c1 [nutlin-3a]	48	three in ten								apoptosis by caspase-3 activity (caspase-3; PA-1, at a low dose): minimal apoptosis; caspase-3 activity (caspase-3; PA-1, at higher doses (>5 μM)): no caspase-3 activity was detected; mice death in the first week of treatment (PA-1 xenograft; [10]): 20%; tumor growth inhibition (TGI) (PA-1 xenograft; PA-1 xenograft, athymic nude mice, 10 mg/kg every other day, intratumoral injection, 3 weeks): 30%
CC(=O)N[C@@H](CC(C)C)C(=O)N[C@H](C(=O)N[C@@H](Cc1ccccc1)C(=O)N[C@H]1CSCCC[C@@H](C)C[C@@H](C(=O)N[C@@H](CCC(N)=O)C(=O)N[C@@H](CC(C)C)C(=O)N[C@H](C(=O)N[C@@H](CO)C(N)=O)[C@@H](C)O)NC(=O)[C@H](Cc2c[nH]c3ccccc23)NC(=O)[C@H](Cc2ccc(O)cc2)NC(=O)[C@H](Cc2c[nH]cn2)NC1=O)[C@@H](C)O [MeR] (Ac-LTFCHYW[X1]QLTS-NH2; thioether 4-8; N-terminus assumed)			highest binding abilities	Negligible effects	Negligible effects	little effect on the cell growth and proliferation	little effect on the cell growth and proliferation	upregulated	upregulated	
CC(=O)N[C@@H](CC(C)C)C(=O)N[C@H](C(=O)N[C@@H](Cc1ccccc1)C(=O)N[C@H]1CSCCC[C@@H](c2ccccc2)C[C@@H](C(=O)N[C@@H](CCC(N)=O)C(=O)N[C@@H](CC(C)C)C(=O)N[C@H](C(=O)N[C@@H](CO)C(N)=O)[C@@H](C)O)NC(=O)[C@H](Cc2c[nH]c3ccccc23)NC(=O)[C@H](Cc2ccc(O)cc2)NC(=O)[C@H](Cc2c[nH]cn2)NC1=O)[C@@H](C)O [PhR] (Ac-LTFCHYW[hNle(4R-Ph,7-yl)]QLTS-NH2; thioether 4-8; N-terminus assumed)	12	no mice died	highest binding abilities	Negligible effects	Negligible effects	little effect on the cell growth and proliferation	little effect on the cell growth and proliferation	upregulated	upregulated	cellular uptake, comparison (PA-1 cells [5]; PA-1, 5 µM FITC-labelled peptide, confocal and flow cytometry): higher cellular uptake than MeR; internalization, live cell confocal imaging (PA-1 cells [5]; PA-1, 5 uM, live cells): internalized into the cells both in the cytoplasm and nucleus; cellular uptake, comparison (MCF-7 cells): higher cellular uptake than MeR; MDM2 protein bound to p53 (IP and western blotting) (p53-MDM2 binding): substantial reduction of MDM2 protein bound to p53; expression of differentiation gene foxA2 (qPCR) (sox2 and foxA2 genes): upregulation; expression of stemness gene sox2 (qPCR) (sox2 and foxA2 genes): significant downregulation; apoptotic effect (Annexin-V/PI) (PA-1 cells [6]): more pronounced in PA-1 than those of MeR and nutlin-3a; cell-cycle arrest (PA-1 cells [7]): more effective in inducing cell-cycle arrest in the G2/M phase than MeR and nutlin-3a; cell-cycle arrest in normal cell line (QSG-7701 cells [8]): did not induce cell cycle arrest; apoptosis by caspase-3 activity (caspase-3; PA-1, dose ladder): dose-dependent apoptosis; survival (Kaplan-Meier) (PA-1 xenograft; treated for 21 days and raised for another 24 days post treatment): able to prolong the lives of the mice; voluntary running cycles versus PBS group [9]: no significant differences; histological changes of major organs (H&E) (Histological analysis): no signs of organ lesions; p53 and p21 expression in tumor tissues (immunohistochemistry) (p53 and p21): higher expression levels of p53 and p21
